Assay outcomes from PubChem BioAssay.
In the library only some 1.8% were active in any assay of this set; here they are far more common.
CHRM5 PAM: human M5 muscarinic receptor positive allosteric modulators, primary screen, CHO-K1 cells, Fluo-8 calcium fluorescence; Muscarinic acetylcholine receptor M5 (Homo sapiens), P08912; CHO-K1 hM5, ACh EC20 PAM; 0% = ACh EC20, 100% = ACh EC100; activation, % at 3 µM; actives 0.3% (n = 360,000);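 active = activation above the run cutoff, the mean activation of all test compounds plus 3 SD, cut at about 18% in these data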
Target sequence (P08912 whole entry, looked up): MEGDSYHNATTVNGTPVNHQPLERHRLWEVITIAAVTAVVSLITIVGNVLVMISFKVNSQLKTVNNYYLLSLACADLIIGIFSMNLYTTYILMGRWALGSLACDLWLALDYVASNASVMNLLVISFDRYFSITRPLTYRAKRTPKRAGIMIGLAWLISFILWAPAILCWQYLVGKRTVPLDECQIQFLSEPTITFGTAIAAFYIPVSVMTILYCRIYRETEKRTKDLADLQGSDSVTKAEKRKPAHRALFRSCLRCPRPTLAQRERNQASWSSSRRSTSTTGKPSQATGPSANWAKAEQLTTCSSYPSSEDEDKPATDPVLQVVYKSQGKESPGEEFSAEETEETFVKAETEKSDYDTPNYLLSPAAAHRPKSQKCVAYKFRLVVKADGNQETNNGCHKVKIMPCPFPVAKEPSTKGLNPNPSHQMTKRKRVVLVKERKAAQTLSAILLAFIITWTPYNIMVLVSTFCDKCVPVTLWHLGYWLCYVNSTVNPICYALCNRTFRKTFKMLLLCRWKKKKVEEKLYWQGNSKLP
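Measured by: Fluo-8 calcium fluorescence; material: human M5 receptor in CHO-K1 cells; schedule: Post-acetylcholine fluorescence recording 140 s; benchmarks: low control EC20 acetylcholine (0%), high control EC100 acetylcholine (100%); read-out: Max/basal fluorescence ratio as % of EC20–EC100 ACh window; compound: single dose, 3 µM nominal final test concentration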
CHRM5 antagonist: human M5 muscarinic receptor antagonists, primary screen, CHO cells, Fluo-8 calcium fluorescence. actives 0.59% (n = 360,000). inhibition, % at 3 µM. AID 624040, 2012. Muscarinic acetylcholine receptor M5 (Homo sapiens), P08912. CHO-hM5 cells, ACh EC80;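 active = inhibition above a per-plate cutoff, the mean of that plate's test compounds plus 3 SD, cut at about 27% in these data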;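 note: 0% = acetylcholine EC80 with DMSO and 100% = DMSO without agonist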
CHRM4 PAM: human M4 muscarinic receptor positive allosteric modulators, primary screen, CHO-K1 cells, Fluo-8 calcium fluorescence. Muscarinic acetylcholine receptor M4 (Homo sapiens), P08173. CHO-K1 hM4/Gqi5, ACh EC20; 0% = ACh EC20, 100% = maximal ACh. activation, % at 3 µM. actives 0.4% (n = 360,000). AID 624126, 2012;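 active = activation above its plate's cutoff, the mean activation of sample wells plus 3 SD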
M4 ag: human M4 muscarinic receptor agonists, primary screen, CHO-K1 cells, Fluo-8 calcium fluorescence. AID 624127, 2012. CHO-K1 hM4/Gqi5; vehicle 0%, full acetylcholine response 100%. activation, % at 3 µM. actives 0.14% (n = 360,000);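 active = activation above the run mean over all test wells plus 3 SD, cut at about 32% in these data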;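 note: peak over basal fluorescence ratio per well then scaled between controls; 0% = DMSO wells and 100% = acetylcholine at EC100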
CHRM4 antagonist: human M4 muscarinic receptor antagonists, primary screen, CHO cells, Fluo-8 calcium fluorescence; CHO-hM4 cells, ACh EC80; actives 0.73% (n = 360,000); inhibition, % at 3 µM;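 active = inhibition above its plate's cutoff, the mean inhibition of sample wells plus 3 SD, cut at about 27% in these data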;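 note: 0% = acetylcholine EC80 with DMSO and 100% = DMSO without agonist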
CHRM5 agonist: human M5 muscarinic receptor agonists, primary screen, CHO-K1 cells, Fluo-8 calcium fluorescence; activation, % at 3 µM; actives 0.19% (n = 360,000); AID 624037, 2012; CHO-K1 hM5 cells; 0% DMSO wells, 100% maximal acetylcholine response; Muscarinic acetylcholine receptor M5 (Homo sapiens), P08912;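 active = activation above the run's mean over test compounds plus 3 SD, cut at about 23% in these data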;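 note: signal is peak over basal fluorescence ratio across the kinetic read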
Starred values were filed as active, the others as inactive.

SMILES	CHRM5 PAM	CHRM5 antagonist	CHRM4 PAM	M4 ag	CHRM4 antagonist	CHRM5 agonist
O=C(NCCCN1CCOCC1)c1cc(S(=O)(=O)N2CCCCC2)ccc1Cl	2	-1	1	1	-3	-1
Cc1cc(/C=C(\C#N)C(=O)OCC(=O)N(C)c2c(N)n(Cc3ccccc3)c(=O)[nH]c2=O)c(C)n1CC(C)C	10	1	6	0	-5	-2
CCN(Cc1ccccc1)N=Nc1ccccc1	0	-4	3	0	-3	0
Cn1c(=O)c2ccccc2n(Cc2cccc(F)c2)c1=O	-7	16	2	6	-6	-1
O=C(O)CC1(CC(=O)Nc2ccc(F)cc2F)CCCCC1	19*	-1	-4	0	2	3
O=C(/C=C/[C@H]1O[C@@H](n2ccc(=O)[nH]c2=O)[C@H](O)[C@@H]1O)NCC1CCCO1 (stereo not given in full)	-1	3	-5	0	6	0
Cc1noc(C)c1CN(C(=S)NC1CC2CCC1C2)c1ccccc1 (stereo not given)	23*	-5	0	-1	-5	-7
CCCCNc1c(-c2ccc(SC(C)CC)c(OC)c2)nc2ccc(C)cn12 (stereo not given)	-36	37*	-12	16	55*	-5
COc1ccc(NC(=O)c2nc(S(=O)(=O)Cc3cccc(C)c3)ncc2Cl)c(OC)c1	-5	17	-7	0	11	-3
CCc1nc2c(OCCn3cccc3)cccn2c1N(C)C(=O)c1ccccc1F	-3	7	0	0	-5	-1
Cc1ccc(NC(=S)N2CCCC2)cc1Cl	0	5	-3	1	-1	-1
COC(=O)CSc1nc(-c2ccccc2)nc2ccc(F)cc12	3	2	9	1	-2	2
CN1CCC(N2CCN(C3CN(CCc4ccccc4)S(=O)(=O)C3)CC2)CC1 (stereo not given)	-3	4	0	0	-4	0
CCOC(=O)/C(=C\c1cccnc1)C(=O)c1cc(C(C)=O)c(Nc2ccccc2)s1	1	10	-3	5	46*	-5
COc1cc2c(cc1OC)C(c1cccc(Br)c1)NC(=O)C2 (stereo not given)	24*	-12	-9	1	5	11
COc1ccc(OC)c(-c2nnc3n2N=C(c2ccc(OC(F)F)c(OCC4CC4)c2)CS3)c1	-40	21	-13	1	28*	-9
COc1ccccc1OCCCCN1CCN(C(c2ccccc2)c2ccccc2)CC1	-20	22	-38	1	63*	-7
COc1ccccc1CN1C[C@@H]2C[C@@H](c3ccccc3OC)N3CCC[C@@]23C1=O	4	-2	-24	0	30*	-6
CN1C(=S)N(c2cccnc2)C(=O)/C1=C\c1ccc(N(C)C)cc1	-21	31*	-7	14	11	60*
CCOC(=O)c1c(NC(=O)CSc2nnc(-c3ccccc3)o2)sc(C(C)=O)c1C	8	-2	15*	2	0	1
N#C/C(=N/Nc1ccc([N+](=O)[O-])cc1)C(=N)N1CCCCC1	-2	3	-11	0	0	2
Clc1cccc(-c2ccc(-c3nc4ccccn4c3NCc3ccccc3)cc2)c1	-17	14	-9	6	29*	0
COc1cc2c(cc1Cl)/C(=C\CCN(C)C)c1ccccc1S2	-18	25	-35	8	33*	-4
Cc1ccc(C2=NN(C(=O)CCCC(=O)O)C(c3ccc4c(c3)OCO4)C2)cc1 (stereo not given)	-4	13	-2	1	8	1
COc1ccccc1CCn1cc(C#N)c(=O)[nH]c1=O	0	6	-16	-2	100*	-3
SMILES	CHRM5 PAM	CHRM5 antagonist	CHRM4 PAM	M4 ag	CHRM4 antagonist	CHRM5 agonist
CCC(=O)N1CCN(c2ccccc2NC(=S)NC(=O)c2ccco2)CC1	-7	8	-5	13	-3	1
Fc1ccc(-n2nnc(-c3cccnc3)n2)cc1	3	8	11	1	-4	2
C=CCNc1ncnc2c1ncn2[C@H]1CN(CCc2ccccc2)C[C@@H](CO)O1	-8	9	-2	0	-4	4
CCOC(=O)c1ccc(N2C(=O)c3cccc4c(C(=O)O)ccc(c34)C2=O)cc1	2	-1	4	0	-5	3
COc1ccc(N2C(=S)NC3CS(=O)(=O)CC32)cc1 (stereo not given)	-8	17	-26	0	28*	-3
Cc1nc2c(o1)CCc1ccccc1C2N1CCN(C)CC1 (stereo not given)	-43	98*	-9	1	98*	-10
CCCN1CCC(=O)N(CCSc2ccc(OC)cc2)CC1	19*	-10	0	5	-14	3
CC(C)N1CC2(CC(c3ccc(Cl)cc3Cl)=NO2)CN1C(=O)c1ccc(C(C)(C)C)cc1 (stereo not given)	3	-3	4	2	-1	0
Cc1ccc(S(=O)(=O)/N=C2/NC(=O)/C(=C/c3cc([N+](=O)[O-])ccc3O)S2)cc1	-18	8	-26	108*	30*	49*
O=C(NCc1ccccc1)c1ccc(C2SCC(=O)N2Cc2ccccc2)cc1 (stereo not given)	-23	1	-19	7	34*	-5
COc1cc(/C=N/N2C(=O)C3C4c5ccccc5C(c5ccccc54)C3C2=O)ccc1O (stereo not given)	33*	19	17	-1	-7	2
Cc1ccc(S(=O)(=O)N2C[C@H]3n4c(=O)ccc(=O)n4C[C@H](OC(=O)NCc4ccccc4F)[C@@]3(O)C2)cc1	-1	5	0	1	-6	0
COc1ccc(NC(=O)CCCNC(=O)c2ccc(Cl)cc2)cc1S(=O)(=O)N1CCOCC1	-4	13	3	0	-9	-1
Cc1ccc(C(=O)NCC(=O)N2CCCN(C)CC2)cc1C	-4	0	7	0	-27	-1
COc1ccccc1/C=C1\SC(=S)N(C(C(=O)O)c2ccccc2)C1=O (stereo not given)	-1	1	0	-1	-7	-6
